# Assay results as given in publication PMC8542630 (Cell chemical biology, 2021).
# Key:
# Dm-spastin = Dm-spastin (Drosophila melanogaster, UniProt Q8I0P1, DEL311-372); experiment: NADH-coupled steady-state ATPase assay, Dm-spastin; type: biochemical, D. melanogaster
# Xl-katanin = Xl-katanin (Xenopus laevis, UniProt Q9PUL2); experiment: NADH-coupled steady-state ATPase assay, Xl-katanin; type: biochemical, X. laevis
# Method in brief: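 Recombinant Xl-katanin (50 nM; E. coli, MBP-trap, MonoQ and gel filtration) in 25 mM K-HEPES pH 7.5, 70 mM KCl, 20 mM (NH4)2SO4, 5 mM MgCl2, 2.5 mM DTT, 0.01% Triton X-100 plus NADH-coupled regeneration mix. After 10 min RT preincubation with test compound, MgATP started the reaction. The fluorescence decrease rate (340/440 nm) was converted to ATPase rate using an ADP standard curve.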
# [1] = target: T1, GFP-Sc-Dyn AAA3 E/Q (E2488Q) (Saccharomyces cerevisiae, UniProt P36022, E2488Q); experiment: NADH-coupled steady-state ATPase assay, GFP-Sc-Dyn AAA3 E/Q mutant; type: biochemical, S. cerevisiae
# [2] = target: GFP-Sc-Dyn AAA3 E/Q (E2488Q); experiment: as above; type: biochemical, S. cerevisiae; settings: 1 mM MgATP, n=3
# Sc-Dyn-lyso = target: T2, Sc-Dyn-lyso (Saccharomyces cerevisiae, UniProt P36022); experiment: Microscale thermophoresis; type: binding, S. cerevisiae
# T2 sequence (P36022 1758-2992 limits assumed): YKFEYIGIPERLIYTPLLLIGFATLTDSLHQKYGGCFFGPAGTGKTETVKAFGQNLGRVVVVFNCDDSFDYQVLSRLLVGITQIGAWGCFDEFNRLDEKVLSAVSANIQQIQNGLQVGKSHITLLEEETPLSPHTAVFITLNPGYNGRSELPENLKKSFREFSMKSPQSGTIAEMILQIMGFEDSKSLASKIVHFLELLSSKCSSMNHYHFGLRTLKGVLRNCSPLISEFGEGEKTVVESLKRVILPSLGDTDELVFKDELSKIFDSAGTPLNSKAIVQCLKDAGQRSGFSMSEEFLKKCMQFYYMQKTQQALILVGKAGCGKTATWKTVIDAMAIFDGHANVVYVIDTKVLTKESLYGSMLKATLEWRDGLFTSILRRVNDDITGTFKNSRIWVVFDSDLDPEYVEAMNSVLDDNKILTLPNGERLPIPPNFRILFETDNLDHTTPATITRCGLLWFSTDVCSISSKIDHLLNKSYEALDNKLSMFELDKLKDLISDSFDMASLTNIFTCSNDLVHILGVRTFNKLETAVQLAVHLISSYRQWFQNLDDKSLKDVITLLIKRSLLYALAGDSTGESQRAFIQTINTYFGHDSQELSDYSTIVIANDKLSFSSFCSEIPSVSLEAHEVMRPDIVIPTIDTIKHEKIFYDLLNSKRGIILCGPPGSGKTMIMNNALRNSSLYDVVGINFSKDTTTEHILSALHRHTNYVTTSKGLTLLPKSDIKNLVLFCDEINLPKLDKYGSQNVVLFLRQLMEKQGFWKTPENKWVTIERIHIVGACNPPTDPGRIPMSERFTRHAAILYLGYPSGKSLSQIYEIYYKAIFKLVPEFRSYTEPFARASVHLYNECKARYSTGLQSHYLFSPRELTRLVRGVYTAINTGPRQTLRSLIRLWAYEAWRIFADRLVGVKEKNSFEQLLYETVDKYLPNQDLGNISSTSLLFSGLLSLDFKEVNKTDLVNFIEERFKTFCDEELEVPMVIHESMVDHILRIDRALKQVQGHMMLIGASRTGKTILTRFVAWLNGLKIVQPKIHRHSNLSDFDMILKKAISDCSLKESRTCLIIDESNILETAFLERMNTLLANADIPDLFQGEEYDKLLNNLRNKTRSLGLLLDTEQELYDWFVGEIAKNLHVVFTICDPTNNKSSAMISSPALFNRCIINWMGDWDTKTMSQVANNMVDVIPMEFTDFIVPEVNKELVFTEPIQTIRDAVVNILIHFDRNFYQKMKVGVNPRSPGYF
# T2 sequence (P36022 3301-4092 limits assumed): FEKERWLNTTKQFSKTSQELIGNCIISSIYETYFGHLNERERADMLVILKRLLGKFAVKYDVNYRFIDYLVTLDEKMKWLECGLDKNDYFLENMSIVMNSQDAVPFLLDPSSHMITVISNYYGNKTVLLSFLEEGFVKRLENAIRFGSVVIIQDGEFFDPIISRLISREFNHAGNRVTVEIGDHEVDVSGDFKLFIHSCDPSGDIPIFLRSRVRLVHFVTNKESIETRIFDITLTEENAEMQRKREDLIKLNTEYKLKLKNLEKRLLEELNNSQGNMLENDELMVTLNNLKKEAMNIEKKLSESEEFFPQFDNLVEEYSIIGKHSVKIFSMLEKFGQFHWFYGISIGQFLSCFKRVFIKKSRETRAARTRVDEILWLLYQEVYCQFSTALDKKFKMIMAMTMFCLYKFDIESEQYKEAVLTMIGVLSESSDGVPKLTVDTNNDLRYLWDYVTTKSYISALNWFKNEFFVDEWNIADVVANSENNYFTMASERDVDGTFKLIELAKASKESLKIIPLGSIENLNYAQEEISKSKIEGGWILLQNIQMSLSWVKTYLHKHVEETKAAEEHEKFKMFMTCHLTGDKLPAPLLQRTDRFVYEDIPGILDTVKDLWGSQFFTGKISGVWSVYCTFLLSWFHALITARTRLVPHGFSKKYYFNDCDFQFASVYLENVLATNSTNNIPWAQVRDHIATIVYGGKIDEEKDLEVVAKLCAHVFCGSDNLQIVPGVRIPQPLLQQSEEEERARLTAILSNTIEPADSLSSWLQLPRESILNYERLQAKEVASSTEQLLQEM
# [3] = target: GFP-Sc-Dyn AAA1 E/Q (E1849Q) (Saccharomyces cerevisiae, UniProt P36022, E1849Q); experiment: Microscale thermophoresis; type: binding, S. cerevisiae
# [4] = target: T1, GFP-Sc-Dyn AAA3 E/Q (E2488Q); experiment: Microscale thermophoresis; type: binding, S. cerevisiae
# [5] = target: GFP-Sc-Dyn V2391S/M2732S (AAA3_V-S/AAA4_M-S) (Saccharomyces cerevisiae, UniProt P36022, M2732S/V2391S); experiment: Microscale thermophoresis; type: binding
# Sc-DynGST = Sc-DynGST (Saccharomyces cerevisiae, UniProt P36022); experiment: Single-molecule motility assay; type: biochemical, S. cerevisiae
# [6] = single-molecule, 0-50 μM compound
# T1 sequence (P36022 1219-4092 E2488Q): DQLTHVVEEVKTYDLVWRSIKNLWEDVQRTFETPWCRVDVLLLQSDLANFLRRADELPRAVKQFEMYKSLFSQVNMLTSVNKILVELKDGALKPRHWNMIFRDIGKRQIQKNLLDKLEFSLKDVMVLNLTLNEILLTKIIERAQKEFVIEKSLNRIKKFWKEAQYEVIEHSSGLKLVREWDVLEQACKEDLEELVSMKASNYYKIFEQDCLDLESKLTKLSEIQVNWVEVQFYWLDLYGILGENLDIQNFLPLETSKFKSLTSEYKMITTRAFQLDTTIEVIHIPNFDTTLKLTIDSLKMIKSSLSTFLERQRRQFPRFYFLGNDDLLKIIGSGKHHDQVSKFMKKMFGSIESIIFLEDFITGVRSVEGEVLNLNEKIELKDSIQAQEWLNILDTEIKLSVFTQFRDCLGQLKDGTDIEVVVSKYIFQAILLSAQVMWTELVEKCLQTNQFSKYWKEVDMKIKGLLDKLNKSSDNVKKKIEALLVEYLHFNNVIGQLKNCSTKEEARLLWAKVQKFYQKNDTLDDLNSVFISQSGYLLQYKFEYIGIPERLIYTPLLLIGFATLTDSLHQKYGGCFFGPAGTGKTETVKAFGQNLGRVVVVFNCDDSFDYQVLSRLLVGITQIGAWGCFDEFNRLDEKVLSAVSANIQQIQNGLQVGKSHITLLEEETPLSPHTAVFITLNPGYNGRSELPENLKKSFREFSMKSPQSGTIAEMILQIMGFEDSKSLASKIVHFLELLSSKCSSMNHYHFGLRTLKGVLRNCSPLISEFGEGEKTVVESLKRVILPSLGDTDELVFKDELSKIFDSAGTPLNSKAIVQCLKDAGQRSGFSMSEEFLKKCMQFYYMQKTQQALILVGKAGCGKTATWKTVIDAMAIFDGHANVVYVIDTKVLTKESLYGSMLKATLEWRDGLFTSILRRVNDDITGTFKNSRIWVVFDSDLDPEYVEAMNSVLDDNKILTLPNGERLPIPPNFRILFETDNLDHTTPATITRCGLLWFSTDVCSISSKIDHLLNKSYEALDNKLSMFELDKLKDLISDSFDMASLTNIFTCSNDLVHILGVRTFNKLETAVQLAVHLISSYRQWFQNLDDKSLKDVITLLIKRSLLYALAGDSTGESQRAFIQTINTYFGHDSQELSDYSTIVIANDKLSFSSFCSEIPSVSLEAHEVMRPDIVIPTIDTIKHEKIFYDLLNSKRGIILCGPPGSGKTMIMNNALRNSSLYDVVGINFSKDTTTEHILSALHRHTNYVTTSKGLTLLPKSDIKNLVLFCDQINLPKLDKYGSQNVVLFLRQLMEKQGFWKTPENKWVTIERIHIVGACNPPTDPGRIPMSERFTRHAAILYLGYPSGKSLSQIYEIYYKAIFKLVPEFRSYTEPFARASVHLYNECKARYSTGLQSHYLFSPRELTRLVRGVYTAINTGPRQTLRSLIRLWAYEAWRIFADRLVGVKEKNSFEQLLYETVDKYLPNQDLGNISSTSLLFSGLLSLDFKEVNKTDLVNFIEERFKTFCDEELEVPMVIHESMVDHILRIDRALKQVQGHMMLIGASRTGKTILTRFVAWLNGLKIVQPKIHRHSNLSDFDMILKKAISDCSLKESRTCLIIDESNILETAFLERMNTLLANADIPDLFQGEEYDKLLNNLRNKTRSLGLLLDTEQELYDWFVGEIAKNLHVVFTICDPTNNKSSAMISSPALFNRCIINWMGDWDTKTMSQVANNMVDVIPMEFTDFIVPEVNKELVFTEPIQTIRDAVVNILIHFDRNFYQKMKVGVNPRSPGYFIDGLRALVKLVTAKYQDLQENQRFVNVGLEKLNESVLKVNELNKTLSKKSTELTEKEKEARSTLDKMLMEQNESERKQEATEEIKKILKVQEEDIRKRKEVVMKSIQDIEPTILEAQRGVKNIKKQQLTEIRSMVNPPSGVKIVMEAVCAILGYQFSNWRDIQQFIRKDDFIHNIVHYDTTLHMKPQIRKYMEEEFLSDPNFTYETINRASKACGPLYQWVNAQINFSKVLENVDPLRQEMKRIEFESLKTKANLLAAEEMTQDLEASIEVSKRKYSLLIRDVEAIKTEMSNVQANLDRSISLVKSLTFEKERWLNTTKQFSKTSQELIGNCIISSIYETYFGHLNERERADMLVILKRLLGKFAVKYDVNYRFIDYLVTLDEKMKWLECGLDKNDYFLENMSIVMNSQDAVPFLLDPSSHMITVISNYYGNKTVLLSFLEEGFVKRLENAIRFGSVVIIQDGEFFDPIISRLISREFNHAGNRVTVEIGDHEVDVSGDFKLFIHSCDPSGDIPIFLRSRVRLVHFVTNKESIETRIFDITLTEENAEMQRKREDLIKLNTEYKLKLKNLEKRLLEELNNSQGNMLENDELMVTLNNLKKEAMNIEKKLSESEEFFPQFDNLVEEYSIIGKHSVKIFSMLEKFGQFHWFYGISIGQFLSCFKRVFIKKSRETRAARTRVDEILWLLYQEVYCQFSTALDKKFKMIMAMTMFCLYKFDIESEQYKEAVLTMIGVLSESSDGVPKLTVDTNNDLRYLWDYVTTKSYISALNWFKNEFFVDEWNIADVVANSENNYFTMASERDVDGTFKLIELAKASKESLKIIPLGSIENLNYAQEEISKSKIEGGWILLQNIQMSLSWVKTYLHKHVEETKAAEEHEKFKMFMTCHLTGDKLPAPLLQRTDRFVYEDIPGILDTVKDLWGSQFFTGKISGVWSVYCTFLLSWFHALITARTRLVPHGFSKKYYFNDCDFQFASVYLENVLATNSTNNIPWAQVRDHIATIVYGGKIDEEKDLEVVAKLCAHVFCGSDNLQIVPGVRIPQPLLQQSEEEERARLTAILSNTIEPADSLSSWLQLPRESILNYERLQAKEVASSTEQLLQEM
# Sc-DynGST, sequence (P36022 1219-4092 limits assumed): as the sequence (P36022 1219-4092 E2488Q) above, with Q1270E counted along it
# Xl-katanin, sequence (Q9PUL2 whole entry): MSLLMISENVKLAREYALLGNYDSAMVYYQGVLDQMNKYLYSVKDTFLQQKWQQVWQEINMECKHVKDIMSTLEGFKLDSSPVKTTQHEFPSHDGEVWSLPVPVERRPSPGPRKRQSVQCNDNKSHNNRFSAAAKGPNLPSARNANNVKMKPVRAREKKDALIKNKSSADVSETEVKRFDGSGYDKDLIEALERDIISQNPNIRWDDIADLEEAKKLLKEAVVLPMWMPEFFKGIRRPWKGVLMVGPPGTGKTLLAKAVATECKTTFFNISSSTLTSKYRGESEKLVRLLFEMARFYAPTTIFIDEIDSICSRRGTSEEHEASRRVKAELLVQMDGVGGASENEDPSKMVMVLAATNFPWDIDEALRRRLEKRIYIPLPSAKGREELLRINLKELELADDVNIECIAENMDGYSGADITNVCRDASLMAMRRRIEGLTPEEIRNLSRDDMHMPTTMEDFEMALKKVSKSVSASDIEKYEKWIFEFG
# GFP-Sc-Dyn AAA1 E/Q (E1849Q), sequence (P36022 1219-4092 E1849Q): as the sequence (P36022 1219-4092 E2488Q) above, with E631Q, Q1270E counted along it
# GFP-Sc-Dyn V2391S/M2732S (AAA3_V-S/AAA4_M-S), sequence (P36022 1219-4092 V2391S/M2732S): as the sequence (P36022 1219-4092 E2488Q) above, with V1173S, Q1270E, M1514S counted along it
compound,measurement,setting,value
"N#Cc1c(C2(c3ccc(Cl)cc3)CC2)nn2c(=O)c(Oc3cccc(Br)c3)c[nH]c12 [compound 20, 6-(3-bromophenoxy)-2-[1-(4-chlorophenyl)cyclopropyl]-7-oxo-4H-pyrazolo[1,5-a]pyrimidine-3-carbonitrile]","Reduction of ATPase activity, Dm-spastin","Dm-spastin; 20 μM, 1 mM MgATP",< 25%
same,"Percent steady-state ATPase activity, Dm-spastin","Dm-spastin; compound 20 μM, mean ± SD, n=3",88 ± 4.4%
same,"Reduction of ATPase activity, Xl-katanin","Xl-katanin; 20 μM, 1 mM MgATP",< 25%
same,"Percent steady-state ATPase activity, Xl-katanin","Xl-katanin; compound 20 μM, mean ± SD, n=3",76 ± 9.0%
same,IC50,[1],8.2 ± 1.4 µM
same,"IC50 fold lower than that of GFP-Sc-Dyn, AAA3 E/Q mutant",[2],~ 2 fold
same,EC50,Sc-Dyn-lyso,22 ± 5.3 µM
same,EC50,[3],73 ± 114 µM
same,"Hill slope, binding to AAA1 E/Q mutant (MST)","[3]; mean ± 95% CI, n=4",1.3 ± 0.9
same,EC50,[4],87 ± 104 µM
same,"Hill slope, binding to AAA3 E/Q mutant (MST)","[4]; mean ± 95% CI, n=4",0.8 ± 0.3
same,EC50,[5],> 100 µM
same,EC50,Sc-DynGST,12.7 ± 2.5 µM
same,Pausing during processive runs (in words),Sc-DynGST; single-molecule,no significant pausing
same,Effect on dynein processivity (run length) (in words),Sc-DynGST; [6],little to no effect
same,Effect on dynein velocity (in words),Sc-DynGST; [6],little to no effect
